Source: ChEMBL document CHEMBL5154634, “A Modular Synthetic Route Involving N-Aryl-2-nitrosoaniline Intermediates Leads to a New Series of 3-Substituted Halogenated Phenazine Antibacterial Agents” (J Med Chem, 2021)
Values after ≈ are worked out from the molar mass of the structure shown. Active and inactive are the calls of the source. The calls are words filed in the database; no cut-off is given here.

Experiments:
Staphylococcus aureus [1] = experiment: Induction of iron starvation in methicillin-resistant Staphylococcus aureus BAA-1707 biofilms assessed as upregulation of sfaA gene expression at 1/10XMBEC incubated for 4 hrs by RT-qPCR analysis; assay type: functional
Method in brief: (§1)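 MRSA BAA-1707 grown in TSB with 0.5% glucose to OD600 ~0.8–1.0, then biofilms formed 20 h at 37 °C statically in gelatin-coated 24-well plates. Biofilms treated 4 h at 37 °C with compound (1 μM or 1/10 MBEC) or DMSO vehicle. RNA extracted; only RIN ≥7 samples used. One-step SYBR RT-qPCR; ΔCT normalised to ptaA. Three independent experiments.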

Staphylococcus aureus [2] = experiment: Induction of iron starvation in methicillin-resistant Staphylococcus aureus BAA-1707 biofilms assessed as upregulation of isdB gene expression at 1/10XMBEC incubated for 4 hrs by RT-qPCR analysis; assay type: functional; method in brief: as §1
Enterococcus faecalis [3] = experiment: Antibacterial activity against Enterococcus faecalis OG1RF ATCC 47077 assessed as bacterial growth inhibition incubated for 16 hrs by broth microdilution susceptibility test; assay type: functional
Staphylococcus aureus [4] = experiment: Antibacterial activity against methicillin-resistant Staphylococcus aureus BAA-1707 assessed as bacterial growth inhibition incubated for 16 hrs by broth microdilution susceptibility test; assay type: functional
Method in brief: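 CLSI broth microdilution with 11 twofold dilutions (0.05–50 μM). About 10^5 cells per well from a log-phase culture. DMSO vehicle up to 0.5% v/v. At least three independent experiments.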

Staphylococcus aureus [5] = experiment: Antibiofilm activity against methicillin-resistant Staphylococcus aureus BAA-1707 biofilms assessed as reduction of viable biofilm cells at MBEC measured by CBD assay; assay type: functional
Method in brief: (§2)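 After the Calgary biofilm device assay, treated and untreated pegs were removed, sonicated 30 min in PBS and plated for CFU per peg. Log10 reduction of viable biofilm cells at the MBEC determined by comparison with untreated pegs. At least three independent experiments.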

HepG2 = experiment: Cytotoxicity against human HepG2 cells assessed as reduction in cell viability […] by Alamar blue assay; assay type: toxicity, cell-based
HEK293 = experiment: Cytotoxicity against human HEK293 cells assessed as reduction in cell viability incubated for 72 hrs by MTT assay; assay type: toxicity, cell-based
Method in brief: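 HEK-293 cells in DMEM with 10% FBS, 10⁴ cells/well, seeded overnight. Exposed to 0–200 μM (twofold steps, n = 6) for 72 h at 37 °C. MTT 5 mg/mL added for 4 h, formazan dissolved in DMSO, OD read at 570 nm. Inhibition % = (1 − test/untreated OD) × 100.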

Erythrocyte = experiment: Hemolytic activity against human RBC at 200 uM measured after 1 hr; assay type: toxicity, cell-based
Method in brief: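 2% hRBCs exposed to compound at 200 μM final, added from DMSO stock, for 1 h at 37 °C. Supernatant OD read at 405 nm. Hemolysis normalized between DMSO (0%) and Triton X (100%); three independent experiments.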

Streptococcus pneumoniae = experiment: Antibacterial activity against Streptococcus pneumoniae ATCC 6303 assessed as bacterial growth inhibition incubated for 16 to 20 hrs by turbidity based analysis; assay type: functional; details: time 16-20 hrs
Staphylococcus aureus [6] = experiment: Antibacterial activity against methicillin-resistant Staphylococcus aureus 147 assessed as bacterial growth inhibition; assay type: functional
Staphylococcus aureus [7] = experiment: Antibacterial activity against methicillin-resistant Staphylococcus aureus 129 assessed as bacterial growth inhibition; assay type: functional
Staphylococcus aureus [8] = experiment: Antibacterial activity against methicillin-resistant Staphylococcus aureus BAA-44 assessed as bacterial growth inhibition incubated for 16 hrs by broth microdilution susceptibility test; assay type: functional
Method in brief: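 CLSI broth microdilution with 11 twofold dilutions (0.05–50 μM). Medium was LB for the staphylococci and BHI for VRE 700221. About 10^5 cells per well from a log-phase culture. […] DMSO vehicle up to 0.5% v/v. At least three independent experiments.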

HeLa = experiment: Cytotoxicity against human HeLa cells assessed as reduction in cell viability incubated for 24 hrs by LDH release assay; assay type: toxicity, cell-based
Method in brief: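 HeLa cells in DMEM with 10% FBS, treated at 70–80% confluence with 25, 50 and 100 μM for 24 h. LDH in supernatant measured by 30 min reaction at room temperature, then stop solution and absorbance at 490 nm. Controls: 2% Triton X-100 (maximum), medium only, DMSO vehicle. Three independent experiments.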

[9] = tested on: Staphylococcus epidermidis; experiment: Antibiofilm activity against methicillin-resistant Staphylococcus epidermidis ATCC 35984 biofilms assessed as reduction of viable biofilm cells at MBEC measured by CBD assay; assay type: functional; method in brief: as §2
[10] = tested on: Mycobacterium tuberculosis; experiment: Antibacterial activity against Mycobacterium tuberculosis H37Ra ATCC 25177 assessed as bacterial growth inhibition incubated for 7 days by absorbance based analysis; assay type: functional; details: H37Ra ATCC 25177, 168 h, time 7 day
Method in brief: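 H37Ra grown 2 weeks in Middlebrook 7H9, then diluted to OD600 0.01. Compounds added in twofold dilutions, final 0.024–50 μM, with 0.5% DMSO and streptomycin as positive control. Incubated 7 days at 37 °C. MIC is the lowest concentration with no growth, with OD600 recorded. At least three independent experiments.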

[11] = tested on: Staphylococcus epidermidis; experiment: Antibiofilm activity against methicillin-resistant Staphylococcus epidermidis ATCC 35984 biofilms assessed as biofilm killing at 3.13 uM measured by CBD assay; assay type: functional
Staphylococcus aureus [12] = experiment: Induction of iron starvation in methicillin-resistant Staphylococcus aureus BAA-1707 biofilms assessed as upregulation of sbnC gene expression at 1/10XMBEC incubated for 4 hrs by RT-qPCR analysis; assay type: functional; method in brief: as §1
Staphylococcus aureus [13] = experiment: Antibacterial activity against methicillin-resistant Staphylococcus aureus 138 assessed as bacterial growth inhibition; assay type: functional
Staphylococcus aureus [14] = experiment: Antibacterial activity against methicillin-resistant Staphylococcus aureus clinical isolate 1 assessed as bacterial growth inhibition; assay type: functional
Staphylococcus aureus [15] = experiment: Induction of iron starvation in methicillin-resistant Staphylococcus aureus BAA-1707 biofilms assessed as upregulation of MW0695 gene expression at 1/10XMBEC incubated for 4 hrs by RT-qPCR analysis; assay type: functional; method in brief: as §1
Enterococcus faecalis [16] = experiment: Antibacterial activity against Enterococcus faecalis OG1RF ATCC 47077 infected in C57BL/6J mouse dorsal wound infection model assessed as reduction in bacterial load in wound administered topically once a day for 3 days; assay type: functional; details: time 3 day
Method in brief: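 Female C57BL/6J mice, 7 weeks old. 3 mm dorsal punch wound infected with 20 μL of 6×10¹⁰ CFU/mL and covered with Tegaderm. From 24 h post-infection, PEG 400/PEG 3350 ointment or PEG vehicle applied topically once daily. Day 3 wounds excised, homogenized in PBS and plated on TSA with rifampicin and fusidic acid for CFU.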

Staphylococcus aureus [17] = experiment: Induction of iron starvation in methicillin-resistant Staphylococcus aureus BAA-1707 biofilms assessed as upregulation of sbnC gene expression at 1 uM incubated for 4 hrs by RT-qPCR analysis; assay type: functional; method in brief: as §1
Staphylococcus aureus [18] = experiment: Antibacterial activity against Staphylococcus aureus UAMS-1 infected in BALB/c mouse dorsal wound infection model assessed as reduction in bacterial load in wound administered topically twice a day for 3 days; assay type: functional; details: time 3 day
Method in brief: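 Female BALB/c mice, 4–6 weeks old, anesthetized with ketamine/xylazine i.p. 4.5 mm dermal punch wound inoculated with 1×10⁷ CFU in 10 μL. 50 μL PEG 400/3350 ointment or vehicle given 45 min post-inoculation, then every 12 h for 3 days. Tissue excised with 7 mm punch, homogenized, plated on ChromoAgar; CFU per lesion.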

Staphylococcus aureus [19] = experiment: Antibiofilm activity against methicillin-resistant Staphylococcus aureus BAA-1707 biofilms assessed as biofilm killing at MBEC measured by CBD assay; assay type: functional

## Cc1cccc2nc3c(O)c(Br)c(Cl)c(Br)c3nc12
Staphylococcus aureus [1]
  Activity: Active
Staphylococcus aureus [2]
  Activity: Active
Enterococcus faecalis [3]
  MIC: 0.2 µM (≈ 0.0805 µg/mL)
Staphylococcus aureus [4]
  MIC: 0.05 µM (≈ 0.0201 µg/mL)
Staphylococcus aureus [5]
  Activity: 2.55 log10CFU
HepG2
  IC50: > 200 µM
HEK293
  IC50: 18.3 µM
Erythrocyte
  Activity: <= 1%
Streptococcus pneumoniae
  MIC: 0.5 µM (≈ 0.201 µg/mL)
Staphylococcus aureus [6]
  MIC: 0.06 µM (≈ 0.0241 µg/mL)
Staphylococcus aureus [7]
  MIC: 0.06 µM (≈ 0.0241 µg/mL)
Staphylococcus aureus [8]
  MIC: 0.08 µM (≈ 0.0322 µg/mL)
HeLa
  IC50: > 100 µM
[9]
  Activity: 3.65 log10CFU
[10]
  MIC: […]
[11]
  Activity: 99.999%
Staphylococcus aureus [12]
  Activity: Active
Staphylococcus aureus [13]
  MIC: 0.06 µM (≈ 0.0241 µg/mL)
Staphylococcus aureus [14]
  MIC: 0.06 µM (≈ 0.0241 µg/mL)
Staphylococcus aureus [15]
  Activity: Active
Enterococcus faecalis [16]
  Activity: 1.73 log10CFU
Staphylococcus aureus [17]
  Activity: Active
Staphylococcus aureus [18]
  Activity: 0.82 log10CFU
Staphylococcus aureus [19]
  Activity: 99.9%
